Screens as filed in PubChem BioAssay.
FLuc stim CS: firefly luciferase counter-screen for stimulation assays; activation factor at 10 µM; P08659; ATPlite luciferase biochemical, luminescence, 10 min; 0 = ATP-free wells, 1 = DMSO control; 200,000 tested, under 10 active;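 active means luciferase activation factor, scaled between plate controls, of at least 2 with compound at 10 µM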
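Assay system – cell-free luciferase reagent · Medium – PBS-based ATP solution · Dosing – test compounds dosed from 2 mM stocks in 100% DMSO · Timing – 10 min, room temperature · Technique – light output (luminescence) · Measure – luminescence gain marking luciferase activators · Controls – No-ATP low control, compound-free enzyme-plus-ATP high control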
C8 TRAIL sens: sensitizes caspase-8 expressing cells to TRAIL | NB7+C8 cells + TRAIL, ATPlite viability luminescence | inhibition (viability loss, TRAIL sensitization), % at 10 µM | 360,000 compounds, 1% hits | AID 624354;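 active means compounds causing at least 50% loss of cell viability in the single-dose screen, relative to plate controls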
FLuc inhib CS: counter-screen for luciferase assay inhibitors: firefly luciferase inhibition; inhibition, % at 10 µM; 200,000 compounds, 1.5% hits; ATPLite firefly luciferase biochemical luminescence, 10 min;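 active means inhibition above about 50% when tested at 10 µM, limit read from the data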
PKD1 kinase inh: blocks activity of human protein kinase D1 | 200,000 compounds, 0.056% hits | AID 797 | inhibition, % (no concentration beside the values) | Q15139 | PKD1 kinase fluorescence polarization assay; in the data active means inhibition above about 50%
PPC-1+TRAIL kill: PPC-1 cancer cell killing with TRAIL present; cell killing (% activity), % at 4 µM or 5 µM; 220,000 compounds, 0.41% hits; PPC-1 cells + TRAIL, ATPLite viability luminescence;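 active means cell killing above 50% in the first pass at 4 µM, then a duplicate retest at 5 µM averaging 50% or more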;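 further: plate controls were cells with TRAIL plus DMSO for no effect and medium-only wells lacking cells for full effect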
Wee1 degr inh: blocks degradation of human Wee1 kinase; P30291; HeLa Luc-Wee1K328M stability, luciferase luminescence; 100% = proteasome inhibitor MG132 effect; 220,000 compounds, 1.2% hits; reporter increase, % at 5 µM;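 active means activation above the mean of all tested compounds plus 3 SD, set per screening run, cut at about 8.8% in these data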;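 further: cells exposed to compound for 20 h before luminescence read; 0% = DMSO alone and 100% = MG132 at 30 µM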
* = called active by the depositor; · = no result given; ! = repeats disagree. A selection: hits, their analogues and other compounds. The true share with any hit is near 2.2%.

SMILES	FLuc stim CS	C8 TRAIL sens	FLuc inhib CS	PKD1 kinase inh	PPC-1+TRAIL kill	Wee1 degr inh
CCCc1c(C(=O)Nc2cc(C)on2)cnn1-c1ccccc1	·	14.3	·	·	5.0	1.5
COc1ccc(C(=O)NCC(=O)OCC(=O)NCCC2=CCCCC2)cc1	1	-8.0	-2.6	-5.0	5.5	-1.9
Cc1cc(C)cc(NC(=O)c2cc(C)n(Cc3cccs3)c2C)c1	·	51.1*	·	·	42.0	1.1
Cc1ccc(-c2nc3ccsc3c(=O)[nH]2)cc1	0.3	41.7	74.8*	-5.6	26.8	-1.2
Cc1nc2cc(-c3ccccc3)nn2c(N)c1-c1ccccc1	·	65.7*	·	·	·	·
Cc1cc(C)c2c(=N)c3ccccc3n(CCCCCCCCn3c4ccccc4c(=N)c4c(C)cc(C)nc43)c2n1	·	79*	·	·	·	·
COCCn1nnnc1C(c1ccc(OC)c(OC)c1)N1CCN(c2nc3ccccc3s2)CC1 (stereo not given)	1.1	-13.0	-6.8	-11.1	71.4*	-0.3
Cc1cc(=O)[nH]c(SCc2nc3ncccn3c2Br)n1	1.1	12.3	-7.8	5.5	2.0	-1.7
CCOC(=O)c1ccccc1Nc1cn(C(C)=O)c2ccccc12	1	10.6	-2.9	3.7	-16.2	0.2
COc1ccc(-c2c(-c3cc(OC)cc(OC)c3)n(C)c3ccc(Br)cc23)cc1	·	5.4	·	·	·	·
O=C1CC(c2ccc(O)c(O)c2)Oc2c1ccc(O)c2O (stereo not given)	·	-3.0	·	·	-6.4	·
CC1(C)Cc2c(sc(NC(=O)COc3cccc4ccccc34)c2C#N)C(C)(C)N1	·	84.9*	·	·	4.0	0.1
N/C(=N\OC(=O)c1ccc([N+](=O)[O-])cc1)c1cccnc1	0.1	12.3	94.2*	-0.6	-3.0	0.3
O=C1C=C(N2CCCCC2)c2ccccc2C1=O	·	93.8*	·	·	·	·
O=C(O)c1cccc(COc2ccc(CO)cc2Cl)c1	0.2	66.8*	84.8*	·	32.4	·
O=C(Nc1cccc(O)c1)c1ccc(C(F)(F)F)cc1	0.4	33.7	57.0*	3.3	15.5	-0.5
Cc1csc2ncnc(N3CCN(C(=O)Nc4ccc(OC(F)(F)F)cc4)CC3)c12	·	4.5	·	·	12.6	5.0
COc1ccc(C(=O)NC(NC(=O)c2ccc(OC)c(OC)c2)c2ccccc2F)cc1OC	1	-7.9	-2.6	3.9	11.7	9.9*
O=C(/C=C/c1ccc2c(c1)OCO2)c1ccco1	0.4	-4.7	58.3*	1.6	22.2	1.2
O=C(CCl)c1cc2c3c(c1)CC(=O)N3CCC2	·	12.1	·	·	·	·
CCOc1ccc2nc(N3C(=O)CNC3=S)sc2c1	·	59.4*	·	·	42.3	0.5
Cc1ccsc1/C=N/NC(=O)c1sccc1C	0.7	18.1	27.7	-0.9	15.0	1.6
Cc1ccc(NC(=O)c2sc3nc(CCl)[nH]c(=O)c3c2C)c(C)c1	0.9	54.5*	11.9	-6.5	23.9	16.2*
O=C(NCCc1ccccc1)c1ccc2c(c1)OCO2	·	71.0*	·	·	·	·
N#Cc1ccc(NCC(=O)Nc2ccc(S(=O)(=O)N3CCCCC3)cc2)cc1	·	4.0	·	·	·	·
SMILES	FLuc stim CS	C8 TRAIL sens	FLuc inhib CS	PKD1 kinase inh	PPC-1+TRAIL kill	Wee1 degr inh
COc1ccc(NC(=O)COC(=O)C2COc3ccccc3O2)cc1OC (stereo not given)	·	-2.0	·	·	·	·
CCOc1ccc(OCc2ccc(C(=O)N3CCCC3)o2)cc1	1	2.1	1.2	0.4	9.7	-1.3
C#CCOCCOCCOCCNc1nc(N2CCN(C(=O)CCCCCCCCCCNC(=O)Cn3cc(C[C@@H](C)O)nn3)CC2)nc(N2CCN(C(=O)CCCCCCCCCCNC(=O)[C@@H]([C@H](C)CC)n3cc(CCCCCN)nn3)CC2)n1	·	93.2*	·	·	·	·
COc1cc(/C=C2\COC/C(=C\c3cc(OC)c(OC)c(OC)c3)C2=O)cc(OC)c1OC	·	72.2*	·	·	40.8	127.1*
O=C(/C=C/C(Cl)(Cl)Cl)Nc1ccc(Cl)cc1	·	92.9*	·	·	·	·
Cc1ccc(-c2cnc3c(Cl)c(C)nn3c2)cc1	0.4	44.2	58.1*	-0.8	22.0	1.3
C/C(=N\NC(=O)c1cccc(F)c1)c1cccc(NC(=O)c2ccc(F)cc2)c1	1	20.5	2.4	4.5	23.4	6.1
CCNC(=O)NC(=O)C(C)Oc1ccc(Br)cc1Br (stereo not given)	0.8	-2.1	15.7	3.2	6.2	-0.9
C/C(=N\OC(=O)c1ccc(F)cc1)c1sc(-c2ccccc2)nc1C	1	7.4	-3.6	-11.1	26.2	-2.6
COc1ccc(/C=N/Nc2ncccc2[N+](=O)[O-])c(OC)c1	0.4	7.4	62.9*	-5.5	-2.8	-3.3
N/C(=N\OC(=O)c1ccc(Br)cc1)c1cccc([N+](=O)[O-])c1	·	-3.3	·	·	·	·
COc1ccccc1-c1cc(C(=O)N/N=C/c2cccs2)c2ccccc2n1	1	10.0	-4.5	3.8	-17.9	10.2*
C(=N\n1cnnc1)/c1ccc(N2CCOCC2)cc1	0.9	15.3	7.5	-0.7	-2.3	-0.2
COc1ccc(/C=N/Nc2cc(C)nc3ccc(OC)cc23)c(OC)c1	·	89.3*	·	·	·	·
COC(=O)c1c(NC(=O)c2ccc(OC(C)C)cc2)sc2c1CC(C)(C)NC2(C)C	1	72.2*	-3.9	-8.2	22.6	0.2
Nc1nc(Nc2ccccc2)nc(N2CCOCC2)c1[N+](=O)[O-]	1	-4.1	-3.4	2.4	7.2	-1.9
COCCN1Cc2cccc(C(=O)NC(C)CCc3ccco3)c2C1=O (stereo not given)	1	2.0	-4.2	-1.2	-11.0	-4.0
COc1cccc(C(=O)Nc2cc3c(cc2Cl)OCCCO3)c1	0.4	39.8	64.7*	-8.4	18.9	7.2
O=C(C1CCN(S(=O)(=O)c2cccs2)CC1)N(c1ccccn1)C1CCCCC1	1	-4.6	-3.0	7.6	4.8	-2.2
COC(=O)[C@H](CC(C)C)NC(=O)NCc1ccc(Cl)cc1	·	-5.4	·	·	7.5	0.6
O=C(Nc1nc2ccccc2[nH]1)C12CC3CC(CC(C3)C1)C2	0.5	69.8*	50.3*	-2.8	7.2	2.6
O=C(NCCc1ccc(OC(F)F)cc1)C1CC(=O)N(c2ccc3c(c2)OCCO3)C1 (stereo not given)	·	-12.9	·	·	·	·
Cc1nn(C)c(C)c1/C=C/C(=O)c1ccccc1	0.9	-6.4	13.6	0.4	-11.6	-0.2
Cc1cc(NC(=O)c2ccc(Cl)cc2)c(C(C)C)cc1O	0.9	-4.2	6.8	10.5	4.7	-2.2
Cc1csc(NC(=O)Nc2ccc(Cl)cc2)n1	1	10.1	4.1	14.7	3.8	8.9*
SMILES	FLuc stim CS	C8 TRAIL sens	FLuc inhib CS	PKD1 kinase inh	PPC-1+TRAIL kill	Wee1 degr inh
O=C(Nc1nc2ccccc2s1)c1ccc(Cl)s1	0.7	39.5	32.2	8.9	35.3	7.4
Cc1ccc(C2=NNC(c3cccc(F)c3)S2)cc1 (stereo not given)	0.2	65.9*	84.0*	-4.2	·	14.5*
Cc1ccc(C(=O)C(C)OC(=O)CCN=C2NS(=O)(=O)c3ccccc32)cc1 (stereo not given)	·	-8.6	·	·	·	·
Oc1ccc(N=Nc2n[nH]c(-c3ccc(Br)cc3)n2)cc1	0.9	-1.8	11.8	-7.8	-1.7	-1.8
Cn1c(N=Nc2ccc(N3CCOCC3)cc2)[n+](C)c2ccccc21	0.4	39.3	59.0*	-0.5	-7.6	-3.6
Cc1cc(=O)[nH]c(SCc2cccc3cccnc23)n1	1	4.1	0.8	-4.5	11.9	10.7*
CCn1c(CNC(=O)Cc2ccc(OC)cc2)nnc1SCC(=O)Nc1ccc(C(=O)O)cc1	1	3.6	-1.8	-0.7	5.6	0.3
